Laboratory results taken from ChEMBL document CHEMBL4020721 (Eur J Med Chem, 2017).
pIC50: −log10 of the molar value.

Columns and labels:
CYP1A2 [1] = target: T1, CYP1A2 (Homo sapiens, UniProt P05177); assay: Time dependent irreversible inhibition of CYP1A2 in human liver microsomes at 10 uM preincubated with compound followed by NADPH addition by LC-MS/MS analysis; type: ADME; settings: liver microsomes
T1 sequence (P05177 whole entry): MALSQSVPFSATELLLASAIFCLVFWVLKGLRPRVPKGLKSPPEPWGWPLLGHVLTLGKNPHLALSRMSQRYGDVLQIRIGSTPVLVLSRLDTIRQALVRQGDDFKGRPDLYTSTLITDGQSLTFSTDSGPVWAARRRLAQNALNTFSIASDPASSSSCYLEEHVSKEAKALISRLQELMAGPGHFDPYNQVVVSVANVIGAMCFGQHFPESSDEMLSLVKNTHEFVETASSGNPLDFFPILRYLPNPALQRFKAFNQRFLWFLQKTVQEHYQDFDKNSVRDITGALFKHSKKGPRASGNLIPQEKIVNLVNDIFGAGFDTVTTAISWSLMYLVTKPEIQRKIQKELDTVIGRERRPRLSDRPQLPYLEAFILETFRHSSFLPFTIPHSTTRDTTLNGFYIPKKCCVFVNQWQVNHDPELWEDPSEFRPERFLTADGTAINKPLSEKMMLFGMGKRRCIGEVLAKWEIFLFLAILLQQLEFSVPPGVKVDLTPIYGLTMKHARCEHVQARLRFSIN
Outline: (§1)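 HLM (0.2 mg/ml) with 10 µM compound were preincubated 0, 5, 10 or 20 min at 37°C with 1 mM NADPH or PBS. Substrate cocktail (halved concentrations) plus NADPH was then added for 10 min. Metabolites were measured by LC-MS/MS. Kobs is the slope of relative activity versus preincubation time.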

[2] = Intrinsic clearance in rat liver microsomes assessed per mg protein at 1 uM preincubated for 5 mins followed by NADPH addition measured after 5 to 30 mins by LC-MS/MS analysis; type: ADME, microsome; settings: read-out: CLH
Outline: (§2)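 Microsomes (0.5 mg/ml) with 1 µM compound were preincubated 5 min at 37°C in 100 mM phosphate buffer pH 7.4, then started with 1 mM NADPH. Samples were taken at 0, 5, 10 and 30 min, quenched with acetonitrile/tinidazole and run by LC-MS/MS. CLint = k / microsomal protein concentration. Midazolam was the positive control.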

CYP2C9 [3] = target: T2, CYP2C9 (Homo sapiens, UniProt P11712); assay: Time dependent irreversible inhibition of CYP2C9 in human liver microsomes at 10 uM preincubated with compound followed by NADPH addition by LC-MS/MS analysis; type: ADME; settings: liver microsomes; outline: as §1
CYP2C19 [4] = target: T3, CYP2C19 (Homo sapiens, UniProt P33261); assay: Time dependent irreversible inhibition of CYP2C19 in human liver microsomes at 10 uM preincubated with compound followed by NADPH addition by LC-MS/MS analysis; type: ADME; outline: as §1
[5] = Drug recovery in rat liver microsomes at 1 uM measured after 30 mins by LC-MS/MS analysis; type: ADME, microsome; settings: liver microsomes, read-out: Drug recovery
[6] = Drug recovery in monkey liver microsomes at 1 uM measured after 30 mins by LC-MS/MS analysis
CYP2D6 [7] = target: T4, CYP2D6 (Homo sapiens, UniProt P10635); assay: Time dependent irreversible inhibition of CYP2D6 in human liver microsomes at 10 uM preincubated with compound followed by NADPH addition by LC-MS/MS analysis; type: ADME; settings: liver microsomes; outline: as §1
Cytochrome P450 3A4 = Cytochrome P450 3A4 (Homo sapiens, UniProt P08684); assay: (§3) Reversible inhibition of CYP3A4 in human liver microsomes at 10 uM after 20 mins in presence of NADPH by LC-MS/MS analysis; type: ADME; settings: microsomes, 20 min, 10 µM
[8] = Intrinsic clearance in human liver microsomes assessed per mg protein at 1 uM preincubated for 5 mins followed by NADPH addition measured after 5 to 30 mins by LC-MS/MS analysis; type: ADME, microsome; settings: read-out: CLH; outline: as §2
CYP3A4 [9] = target: T5, CYP3A4 (Homo sapiens, UniProt P08684); assay: Time dependent irreversible inhibition of CYP3A4 in human liver microsomes at 10 uM preincubated with compound followed by NADPH addition by LC-MS/MS analysis; type: ADME; settings: liver microsomes; outline: as §1
NCI-H1993 = assay: Growth inhibition of human NCI-H1993 cells after 72 hrs by CCK-8 assay; type: functional, cell-based; settings: Homo sapiens, NCI-H1993, 72 h
[10] = Intrinsic clearance in monkey liver microsomes assessed per mg protein at 1 uM preincubated for 5 mins followed by NADPH addition measured after 5 to 30 mins by LC-MS/MS analysis; settings: for microsomal CLint at 1 µM: liver microsomes, read-out: CLH
SNU-5 = assay: Growth inhibition of human SNU5 cells after 72 hrs by CCK-8 assay; type: functional, cell-based; settings: Homo sapiens, SNU-5, 72 h
[11] = Drug recovery in human liver microsomes at 1 uM measured after 30 mins by LC-MS/MS analysis; type: ADME, microsome; settings: liver microsomes, read-out: Drug recovery
Outline: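 Liver microsomes (0.5 mg/ml) were incubated with 1 µM compound at 37°C in 100 mM phosphate buffer pH 7.4 without NADPH for 30 min. Reactions were quenched with acetonitrile/tinidazole internal standard and analysed by LC-MS/MS. Recovery (%) was taken from the compound/internal standard peak area ratio.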

Cytochrome P450 2C19 = Cytochrome P450 2C19 (Homo sapiens, UniProt P33261); assay: (§4) Reversible inhibition of CYP2C19 in human liver microsomes at 10 uM after 20 mins in presence of NADPH by LC-MS/MS analysis; type: ADME; settings: microsomes, 20 min, 10 µM
Cytochrome P450 2C9 = Cytochrome P450 2C9 (Homo sapiens, UniProt P11712); assay: (§5) Reversible inhibition of CYP2C9 in human liver microsomes at 10 uM after 20 mins by in presence of NADPH LC-MS/MS analysis; type: ADME; settings: microsomes, 20 min, 10 µM
CYP3A4 [12] = target: T5, CYP3A4; assay: as §3; type: ADME; settings: liver microsomes
CYP2C19 [13] = target: T3, CYP2C19; assay: as §4; type: ADME; settings: liver microsomes
CYP2C9 [14] = target: T2, CYP2C9; assay: as §5; type: ADME; settings: liver microsomes
CYP1A2 [15] = target: T1, CYP1A2; assay: Reversible inhibition of CYP1A2 in human liver microsomes at 10 uM after 20 mins in presence of NADPH by LC-MS/MS analysis; type: ADME
CYP2D6 [16] = target: T4, CYP2D6; assay: Reversible inhibition of CYP2D6 in human liver microsomes at 10 uM after 20 mins in presence of NADPH by LC-MS/MS analysis; type: ADME; settings: liver microsomes
[17] = target: Hepatocyte growth factor receptor (Homo sapiens, UniProt P08581); assay: Inhibition of c-MET (unknown origin) using TK substrate-biotin peptide as substrate preincubated for 5 to 10 mins followed by ATP addition measured after 30 mins by HTRF assay
Hepatocyte growth factor receptor, sequence (P08581 whole entry): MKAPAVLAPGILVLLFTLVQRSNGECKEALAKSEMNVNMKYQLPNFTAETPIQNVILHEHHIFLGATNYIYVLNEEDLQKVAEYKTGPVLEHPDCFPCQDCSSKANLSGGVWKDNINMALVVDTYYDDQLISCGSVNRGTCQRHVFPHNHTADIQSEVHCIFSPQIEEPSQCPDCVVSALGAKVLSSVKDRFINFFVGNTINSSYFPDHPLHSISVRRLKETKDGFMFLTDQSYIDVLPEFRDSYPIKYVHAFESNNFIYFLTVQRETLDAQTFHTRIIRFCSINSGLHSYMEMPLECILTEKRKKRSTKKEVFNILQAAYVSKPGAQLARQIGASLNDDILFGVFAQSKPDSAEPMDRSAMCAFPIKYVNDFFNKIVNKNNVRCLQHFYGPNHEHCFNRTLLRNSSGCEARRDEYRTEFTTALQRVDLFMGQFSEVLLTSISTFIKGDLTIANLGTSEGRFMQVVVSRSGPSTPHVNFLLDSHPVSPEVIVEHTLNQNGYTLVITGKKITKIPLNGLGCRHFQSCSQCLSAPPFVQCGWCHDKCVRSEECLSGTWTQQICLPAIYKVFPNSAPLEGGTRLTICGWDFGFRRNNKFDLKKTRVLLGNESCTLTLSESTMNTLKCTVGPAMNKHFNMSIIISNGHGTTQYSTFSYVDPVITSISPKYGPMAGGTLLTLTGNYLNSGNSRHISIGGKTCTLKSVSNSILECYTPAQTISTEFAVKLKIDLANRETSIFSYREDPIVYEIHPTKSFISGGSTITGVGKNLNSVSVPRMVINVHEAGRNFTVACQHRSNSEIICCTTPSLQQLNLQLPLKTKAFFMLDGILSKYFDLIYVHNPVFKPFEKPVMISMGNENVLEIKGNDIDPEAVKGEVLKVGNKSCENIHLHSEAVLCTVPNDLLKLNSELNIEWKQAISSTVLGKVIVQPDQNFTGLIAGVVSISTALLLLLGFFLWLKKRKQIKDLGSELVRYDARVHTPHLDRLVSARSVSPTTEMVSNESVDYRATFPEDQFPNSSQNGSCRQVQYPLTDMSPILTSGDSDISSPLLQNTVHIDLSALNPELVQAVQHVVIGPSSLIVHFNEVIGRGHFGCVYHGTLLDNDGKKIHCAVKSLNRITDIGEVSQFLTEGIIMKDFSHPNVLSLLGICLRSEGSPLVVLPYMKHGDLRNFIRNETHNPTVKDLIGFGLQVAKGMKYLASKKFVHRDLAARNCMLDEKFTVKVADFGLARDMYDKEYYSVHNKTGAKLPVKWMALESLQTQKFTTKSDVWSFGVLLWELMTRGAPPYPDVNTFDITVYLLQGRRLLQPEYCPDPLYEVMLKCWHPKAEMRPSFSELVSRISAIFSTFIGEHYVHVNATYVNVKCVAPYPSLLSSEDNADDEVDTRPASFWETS

T3 sequence (P33261 whole entry): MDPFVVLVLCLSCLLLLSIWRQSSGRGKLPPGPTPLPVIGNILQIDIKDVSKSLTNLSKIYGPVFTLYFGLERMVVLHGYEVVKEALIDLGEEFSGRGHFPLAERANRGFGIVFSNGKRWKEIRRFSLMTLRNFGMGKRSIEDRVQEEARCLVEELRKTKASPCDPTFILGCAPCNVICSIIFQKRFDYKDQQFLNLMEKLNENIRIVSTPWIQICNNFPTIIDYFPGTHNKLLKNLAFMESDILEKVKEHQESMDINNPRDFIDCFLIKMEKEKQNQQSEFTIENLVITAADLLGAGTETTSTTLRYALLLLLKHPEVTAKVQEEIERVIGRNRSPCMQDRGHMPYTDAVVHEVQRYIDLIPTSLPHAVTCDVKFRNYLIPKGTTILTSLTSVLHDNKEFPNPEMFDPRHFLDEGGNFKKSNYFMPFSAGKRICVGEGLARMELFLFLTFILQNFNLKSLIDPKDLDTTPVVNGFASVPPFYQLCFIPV
Cytochrome P450 2C19, sequence (P33261 whole entry): as above
T5 sequence (P08684 whole entry): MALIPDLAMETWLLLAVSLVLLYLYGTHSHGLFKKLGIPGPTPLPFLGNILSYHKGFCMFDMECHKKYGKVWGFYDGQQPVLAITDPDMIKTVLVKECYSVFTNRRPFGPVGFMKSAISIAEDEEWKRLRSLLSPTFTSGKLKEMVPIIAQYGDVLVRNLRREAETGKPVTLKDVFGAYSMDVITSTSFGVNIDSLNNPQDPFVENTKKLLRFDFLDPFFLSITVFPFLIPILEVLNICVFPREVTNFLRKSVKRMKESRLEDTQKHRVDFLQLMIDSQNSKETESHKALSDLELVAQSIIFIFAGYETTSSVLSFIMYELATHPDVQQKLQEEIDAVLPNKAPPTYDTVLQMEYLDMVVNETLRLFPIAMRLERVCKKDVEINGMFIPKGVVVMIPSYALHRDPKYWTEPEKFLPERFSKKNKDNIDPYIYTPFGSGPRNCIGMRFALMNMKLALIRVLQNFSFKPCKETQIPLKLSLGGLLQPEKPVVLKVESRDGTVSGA
Cytochrome P450 2C9, sequence (P11712 whole entry): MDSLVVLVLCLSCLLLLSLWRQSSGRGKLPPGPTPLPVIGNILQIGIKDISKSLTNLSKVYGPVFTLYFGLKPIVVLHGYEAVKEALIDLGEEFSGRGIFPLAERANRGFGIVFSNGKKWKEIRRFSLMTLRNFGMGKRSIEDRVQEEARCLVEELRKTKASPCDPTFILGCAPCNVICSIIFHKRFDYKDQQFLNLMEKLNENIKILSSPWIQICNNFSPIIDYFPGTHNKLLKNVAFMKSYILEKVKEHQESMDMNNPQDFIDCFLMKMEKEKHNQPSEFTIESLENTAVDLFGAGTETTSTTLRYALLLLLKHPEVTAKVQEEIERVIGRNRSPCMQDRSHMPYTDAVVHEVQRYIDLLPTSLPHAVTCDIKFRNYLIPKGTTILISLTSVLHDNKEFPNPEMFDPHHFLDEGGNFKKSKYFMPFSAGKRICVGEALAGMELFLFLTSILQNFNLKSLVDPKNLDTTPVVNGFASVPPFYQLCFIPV
T2 sequence (P11712 whole entry): as above
T4 sequence (P10635 whole entry): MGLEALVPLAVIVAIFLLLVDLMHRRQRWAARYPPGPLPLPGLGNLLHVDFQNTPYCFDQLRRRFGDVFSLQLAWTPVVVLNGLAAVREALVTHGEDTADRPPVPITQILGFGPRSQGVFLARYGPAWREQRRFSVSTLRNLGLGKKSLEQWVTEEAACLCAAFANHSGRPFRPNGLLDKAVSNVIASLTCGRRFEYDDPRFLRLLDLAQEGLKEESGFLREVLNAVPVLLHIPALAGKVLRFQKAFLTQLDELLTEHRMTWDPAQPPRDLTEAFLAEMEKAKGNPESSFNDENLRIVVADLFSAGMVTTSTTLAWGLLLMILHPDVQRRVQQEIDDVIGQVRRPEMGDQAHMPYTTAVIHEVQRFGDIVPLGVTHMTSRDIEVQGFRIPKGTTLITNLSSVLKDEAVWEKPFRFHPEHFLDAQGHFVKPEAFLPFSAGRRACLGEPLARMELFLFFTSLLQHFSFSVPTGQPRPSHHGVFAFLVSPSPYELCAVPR
Cytochrome P450 3A4, sequence (P08684 whole entry): as the sequence (P08684 whole entry) above

Row | inhibition at 10 µM (CYP1A2 [1]) | microsomal CLint at 1 µM [2] | inhibition at 10 µM (CYP2C9 [3]) | inhibition at 10 µM (CYP2C19 [4]) | remaining at 0.5 h, 1 µM [5] | remaining at 0.5 h, 1 µM [6] | inhibition at 10 µM (CYP2D6 [7]) | microsomal CLint at 1 µM [8] | inhibition at 10 µM (CYP3A4 [9]) | pIC50 (NCI-H1993) | microsomal CLint at 1 µM [10] | pIC50 (SNU-5) | remaining at 0.5 h, 1 µM [11] | also measured | Compound
1 | < 50% | 5 µL/min/mg | < 50% | < 50% | 114% | 97% | < 50% | 1 µL/min/mg | < 50% | 9.30 | 16 µL/min/mg | 9.22 | 115% | inhibition (INH) (Cytochrome P450 3A4): Active | CNC(=O)c1ccc(-c2cnc3nnn(C(C)c4ccc5ncc(-c6cnn(C)c6)cc5c4)c3n2)cc1F (stereo not given)
2 | – | 28 µL/min/mg | – | – | 97% | 109% | – | 16 µL/min/mg | – | 8.92 | 112 µL/min/mg | 8.66 | 105% | – | CC(c1ccc2ncc(-c3ccc(F)cc3)cc2c1)n1nnc2ncc(-c3cnn(C)c3)nc21 (stereo not given)
3 | < 50% | 48 µL/min/mg | < 50% | < 50% | 95% | 95% | < 50% | 5 µL/min/mg | < 50% | – | 187 µL/min/mg | 9.05 | 92% | inhibition (INH) (Cytochrome P450 2C19): Active; inhibition (INH) (Cytochrome P450 2C9): Active | CNC(=O)c1ccc(-c2cnc3nnn(C(C)c4c(F)cc5ncc(-c6cnn(C)c6)cc5c4F)c3n2)cc1F (stereo not given)
4 | < 50% | 12 µL/min/mg | < 50% | < 50% | 111% | 69% | < 50% | 5 µL/min/mg | < 50% | 8.96 | 24 µL/min/mg | 9.22 | 116% | inhibition at 20 min, 10 µM (CYP3A4 [12]): < 50%; inhibition at 20 min, 10 µM (CYP2C19 [13]): < 50%; inhibition at 20 min, 10 µM (CYP2C9 [14]): < 50%; inhibition at 20 min, 10 µM (CYP1A2 [15]): < 50%; inhibition at 20 min, 10 µM (CYP2D6 [16]): < 50% | CNC(=O)c1ccc(-c2cnc3nnn(C(C)c4cc5cc(-c6cnn(C)c6)cnc5cc4F)c3n2)cc1F (stereo not given)
5 | – | – | – | – | – | – | – | – | – | – | – | – | – | pIC50 [17]: < 7.00 | CC(c1ccc2nc(-c3cnn(C)c3)ccc2c1)n1nnc2ncc(-c3ccc(N)cc3)nc21 (stereo not given)
6 | – | – | – | – | – | – | – | – | – | 8.44 | – | 8.17 | – | – | CC(c1cc2cc(-c3ccc(F)cc3)cnc2cc1F)n1nnc2ncc(-c3ccncc3)nc21 (stereo not given)
7 | – | – | – | – | – | – | – | – | – | 8.59 | – | 8.66 | – | – | CC(c1c(F)cc2ncc(-c3ccc(F)cc3)cc2c1F)n1nnc2ncc(-c3cnn(C)c3)nc21 (stereo not given)
8 | – | – | – | – | – | – | – | – | – | – | – | – | – | pIC50 [17]: < 7.00 | CC(c1ccc2nc(-c3cnn(C)c3)ccc2c1)n1nnc2ncc(-c3cnn(C)c3)nc21 (stereo not given)
9 | – | – | – | – | – | – | – | – | – | 8.39 | – | 8.70 | – | – | CC(c1cc2cc(-c3ccc(F)cc3)cnc2cc1F)n1nnc2ncc(-c3cnn(C)c3)nc21 (stereo not given)
10 | – | – | – | – | – | – | – | – | – | 8.46 | – | 8.14 | – | – | CC(c1c(F)cc2ncc(-c3ccc(F)cc3)cc2c1F)n1nnc2ncc(-c3ccncc3)nc21 (stereo not given)
11 | – | 49 µL/min/mg | – | – | 79% | 1% | – | 8 µL/min/mg | – | – | – | – | 92% | CLH ([10]; microsomes, 1 µM): Nd(Unstable) | C[C@@H](c1cc2cccnc2cc1F)n1cnc2ncc(-c3cnn(C)c3)nc21
12 | – | 57 µL/min/mg | – | – | 97% | 93% | – | 15 µL/min/mg | – | 8.38 | 119 µL/min/mg | 8.43 | 104% | – | CNC(=O)c1ccc(-c2cnc3nnn(C(C)c4ccc5ncc(-c6ccc(F)cc6)cc5c4)c3n2)cc1F (stereo not given)
13 | < 50% | 6 µL/min/mg | < 50% | < 50% | 104% | 108% | < 50% | – | < 50% | 9.70 | 16 µL/min/mg | 8.74 | 105% | inhibition (INH) (Cytochrome P450 2C19): Active; inhibition (INH) (Cytochrome P450 2C9): Active | CC(c1ccc2ncc(-c3cnn(C)c3)cc2c1)n1nnc2ncc(-c3cnn(CCO)c3)nc21 (stereo not given)
14 | – | 56 µL/min/mg | – | – | 91% | 97% | – | 14 µL/min/mg | – | 8.06 | 65 µL/min/mg | 8.15 | 105% | – | CC(c1ccc2ncc(-c3ccc(F)cc3)cc2c1)n1nnc2ncc(-c3ccncc3)nc21 (stereo not given)
15 | < 50% | 20 µL/min/mg | < 50% | < 50% | 97% | 102% | < 50% | 8 µL/min/mg | < 50% | 9.10 | 43 µL/min/mg | 8.89 | 98% | inhibition (INH) (Cytochrome P450 2C19): Active; inhibition (INH) (Cytochrome P450 2C9): Active | CC(c1c(F)cc2ncc(-c3cnn(C)c3)cc2c1F)n1nnc2ncc(-c3cnn(CCO)c3)nc21 (stereo not given)
